ChEMBL document CHEMBL4028867, “Design, Synthesis, and Characterization of N-Oxide-Containing Heterocycles with in Vivo Sterilizing Antitubercular Activity” (J Med Chem, 2017)
Values after ≈ are worked out from the molar mass of the structure shown. Active and inactive are the calls of the source. The rule behind the calls is not given here.

Key:
[1] = system: MRC5; experiment: Cytotoxicity against human MRC5 cells assessed as reduction in cell viability after 24 hrs by fluorescence assay; format: cell-based; conditions: MRC5, 24 h
Summary of the method: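 MRC-5 human lung fibroblasts; cytotoxicity reported as IC50.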

[2] = system: Mus musculus; experiment: Toxicity in BALB/c mouse assessed as change in spleen weight at 200 mg/kg, po qd administered via gavage after 10 days; format: organism-based; conditions: in vivo, 240 h
Summary of the method: (§1)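 Mice given one daily oral gavage dose of 200 mg/kg body weight for 10 days with daily behavioural monitoring (hippocratic screening); heart, lung, spleen, kidney and liver weights compared with controls by ANOVA and Dunnett's test, p < 0.05.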

[3] = biological target: T1, Cytochrome P450 2C8 (Homo sapiens, UniProt P10632); experiment: Inhibition of CYP2C8 in human liver microsomes in presence of NADPH by LC-MS/MS analysis; format: ADME
T1 sequence (P10632 whole entry): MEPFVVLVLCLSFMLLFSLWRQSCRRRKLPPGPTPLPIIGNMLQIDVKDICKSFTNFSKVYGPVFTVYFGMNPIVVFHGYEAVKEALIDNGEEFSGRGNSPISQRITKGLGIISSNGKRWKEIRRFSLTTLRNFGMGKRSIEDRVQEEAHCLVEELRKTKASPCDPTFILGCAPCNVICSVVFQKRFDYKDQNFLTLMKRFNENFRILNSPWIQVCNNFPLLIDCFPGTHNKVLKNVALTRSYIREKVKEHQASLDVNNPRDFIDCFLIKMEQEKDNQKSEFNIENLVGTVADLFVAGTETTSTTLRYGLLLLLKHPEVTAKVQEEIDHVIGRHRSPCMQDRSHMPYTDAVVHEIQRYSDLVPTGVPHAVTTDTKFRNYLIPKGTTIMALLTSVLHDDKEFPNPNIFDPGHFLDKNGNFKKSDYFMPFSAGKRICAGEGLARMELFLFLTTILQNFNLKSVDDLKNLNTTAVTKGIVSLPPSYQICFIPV

[4] = system: Mycobacterium tuberculosis; experiment: Down-regulation of HSP gene in Mycobacterium tuberculosis H37Rv at 2 times MIC90 after 4 hrs by microarray analysis; format: functional
[5] = system: Mycobacterium tuberculosis; experiment: Downregulation of hspR gene in Mycobacterium tuberculosis H37Rv at 2 times MIC90 after 4 hrs by microarray analysis; format: functional
[6] = Chemical stability in PBS at pH 5.5 assessed as drug degradation after 10 hrs by HPLC-UV analysis; format: physicochemical; conditions: read-out: Drug degradation
[7] = system: Mycobacterium tuberculosis; experiment: Upregulation of ribosomal protein gene in Mycobacterium tuberculosis H37Rv at 2 times MIC90 after 4 hrs by microarray analysis; format: functional
[8] = n-Octanol/water partition coefficient, log P of the compound by HPLC analysis; format: physicochemical
Summary of the method: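 Log P from n-octanol/water partition coefficient determined by HPLC method.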

[9] = system: Mycobacterium tuberculosis; experiment: Antitubercular activity against Mycobacterium tuberculosis H37Rv ATCC 27294 in presence of 10% fetal bovine serum; format: functional
[10] = system: Mycobacterium tuberculosis; experiment: Growth inhibition of Mycobacterium tuberculosis H37Rv exposed to plasma from BALB/c mouse treated with 300 mg/kg, po administered through microemulsion vehicle as single oral dose per gavage after 1 hr by Resazurin microtiter assay; format: functional; conditions: read-out: GI
Summary of the method: (§2)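 The microemulsion was 10% cholesterol, 10% phosphatidylcholine/sodium oleate/polyoxyl 40 hydrogenated castor oil (3:6:8) and 80% phosphate buffer pH 7.4. Plasma taken at 0.3, 1, 2 or 4 h was tested by REMA for % Mtb growth inhibition, and plasma level was estimated against the in-vitro REMA MIC.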

[11] = system: Mycobacterium tuberculosis; experiment: Antitubercular activity against Mycobacterium tuberculosis H37Rv ATCC 27294 in presence of 4% fetal bovine serum; format: functional
[12] = Apparent permeability from apical to basolateral side in human Caco2 cells by LC-MS/MS analysis; format: ADME, cell-based; conditions: caco-2
Summary of the method: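 Caco-2 monolayer permeability measured in both directions (apical-to-basolateral and basolateral-to-apical); result given as apparent permeability coefficient Papp in cm/s.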

[13] = system: Mycobacterium tuberculosis; experiment: Growth inhibition of Mycobacterium tuberculosis H37Rv exposed to plasma from BALB/c mouse treated with 300 mg/kg, po administered through microemulsion vehicle as single oral dose per gavage after 0.3 hrs by Resazurin microtiter assay; format: functional; conditions: read-out: GI; summary of the method: as §2
[14] = system: Mus musculus; experiment: Toxicity in BALB/c mouse assessed as change in liver weight at 200 mg/kg, po qd administered via gavage after 10 days; format: organism-based; conditions: in vivo, 240 h; summary of the method: as §1
[15] = Stability of the compound in PBS assessed as parent compound remaining at pH 5.5 after 24 hrs by HPLC-UV analysis; format: physicochemical; conditions: read-out: Stability
[16] = system: Mycobacterium tuberculosis; experiment: Antitubercular activity against dormant stage Mycobacterium tuberculosis H37Rv ATCC 27294 incubated for 10 days in anaerobic condition followed by incubation for 28 hrs in ambient gaseous condition measured after day 11 by two fold serial dilution assay; format: functional
[17] = Fraction unbound in human plasma at 5 uM by LC-MS/MS analysis; format: ADME, cell-free
[18] = system: Mycobacterium tuberculosis; experiment: Up-regulation of […] gene EF-G in Mycobacterium tuberculosis H37Rv at 2 times MIC90 after 4 hrs by microarray analysis; format: functional
[19] = Chemical stability in PBS at pH 7.4 assessed as drug degradation after 10 hrs by HPLC-UV analysis; format: physicochemical; conditions: read-out: Drug degradation
[20] = system: Escherichia coli; experiment: Antimicrobial activity against Escherichia coli ATCC 25922 at 200 uM incubated for 16 hrs; format: functional
[21] = system: Mus musculus; experiment: Hepatotoxicity in BALB/c mouse assessed as change in liver morphology at 200 mg/kg, po qd administered via gavage after 10 days by hematoxylin and eosin staining based analysis; format: toxicity, organism-based; conditions: in vivo, 240 h
Summary of the method: (§3)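 BALB/c mice dosed orally by gavage once daily at 200 mg/kg; liver and kidney sections stained with H&E and examined for tissue morphology.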

[22] = Stability of the compound in PBS assessed as parent compound remaining at pH 7.4 after 24 hrs by HPLC-UV analysis; format: physicochemical; conditions: read-out: Stability
[23] = system: Mycobacterium tuberculosis; experiment: Antitubercular activity against Mycobacterium tuberculosis H37Rv ATCC 27294 under acidic pH 6 condition; format: functional
[24] = system: Mus musculus; experiment: Toxicity in BALB/c mouse assessed as change in lung weight at 200 mg/kg, po qd administered via gavage after 10 days; format: organism-based; conditions: in vivo, 240 h; summary of the method: as §1
[25] = system: Mus musculus; experiment: Toxicity in BALB/c mouse assessed as change in heart weight at 200 mg/kg, po qd administered via gavage after 10 days; format: organism-based; conditions: in vivo, 240 h; summary of the method: as §1
[26] = system: Mus musculus; experiment: Nephrotoxicity in BALB/c mouse assessed as change in kidney morphology at 200 mg/kg, po qd administered via gavage after 10 days by hematoxylin and eosin staining based analysis; format: toxicity, organism-based; conditions: in vivo, 240 h; summary of the method: as §3
[27] = system: Mus musculus; experiment: Genotoxicity in Swiss mouse assessed as incidence of micronucleated peripheral blood reticulocytes at 50 to 500 mg/kg dosed via gavage by micronucleus assay; format: toxicity, organism-based; conditions: in vivo, po

O=C(N/N=C/c1ccc2no[n+]([O-])c2c1)c1ccncc1
IC50 [1]: 519 µM
Activity [2]: Non-Toxic
IC50 [3]: > 20 µM
Activity [4]: Active
Activity [5]: Active
degraded at 10 h [6]: 20%
Activity [7]: Active
logP [8]: 1.5
MIC90 [9]: 11.8 µM
inhibition in vivo at 300 mg/kg [10]: 79%
MIC90 [11]: 9.81 µM
Papp [12]: 5.67 ×10⁻⁶ cm/s
inhibition in vivo at 300 mg/kg [13]: 65.7%
Activity [14]: Non-Toxic
remaining at 24 h [15]: 67%
MIC90 [16]: 6.62 µM (≈ 1.88 µg/mL)
fraction unbound at 5 µM [17]: 0.465
Activity [18]: Active
degraded at 10 h [19]: 20%
Activity [20]: inactive
Activity [21]: Non-Toxic
remaining at 24 h [22]: 75%
MIC90 [23]: 3.41 µM (≈ 0.966 µg/mL)
Activity [24]: Non-Toxic
Activity [25]: Non-Toxic
Activity [26]: Non-Toxic
Activity [27]: Non-Toxic
